ChEMBL document CHEMBL3046706, “Synthesis and quantitative structure-activity relationships of new 2,5-disubstituted-1,3,4-oxadiazoles” (2001)

Tests used:
Assay type in all cases: functional
[1] = system: Spodoptera eridania; assay: Insecticidal activity against second-instar larvae of Spodoptera eridania fed on compound-treated corn leaves measured after 5 days; details: 120 h
[2] = system: Mythimna separata; assay: Insecticidal activity against second-instar larvae of Mythimna separata (Oriental armyworm) fed on compound-treated mealie leaves measured after 5 days; details: 120 h
Summary of the method: (§1)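 Second-instar Pseudaletia separata larvae were fed compound-treated mealie leaves, with fresh treated leaves added daily, at about 20 °C in a well-ventilated room. Percent mortality at 5 days was based on the number and size of live larvae relative to untreated controls. LC50 values are in μg/mL and were converted to pLC50 (−log LC50).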

[3] = system: Mythimna separata; assay: Insecticidal activity against second-instar larvae of Mythimna separata (Oriental armyworm) fed on compound-treated mealie leaves at pLC50 measured after 5 days; summary of the method: as §1

SMILES	LC50 [1]	LC50 [2]	mortality [3]
Fc1cc(-c2nnc(-c3ccc(Cl)cc3Cl)o2)c(Cl)cc1Cl	5.25 µM	–	–
Fc1cc(-c2nnc(-c3cc(F)c(Cl)cc3Cl)o2)c(Cl)cc1Cl	1.78 µM	–	–
Clc1ccc(-c2nnc(-c3ccc(Cl)cc3Cl)o2)c(Cl)c1	10.2 µM	–	–
Fc1cccc(-c2nnc(-c3cc(F)c(Cl)cc3Cl)o2)c1	51.3 µM	–	–
Fc1cc(-c2nnc(COc3ccc(Cl)cc3Cl)o2)c(Cl)cc1Cl	–	1700 µM	–
CC1(C)C(C=C(Cl)Cl)C1c1nnc(-c2cccc(F)c2)o1 (configuration not stated)	759 µM	–	–
CC1(C)C(C=C(Cl)Cl)C1c1nnc(-c2cc(F)c(Cl)cc2Cl)o1 (configuration not stated)	562 µM	–	–
Fc1cc(-c2nnc(COc3ccc(Cl)cc3)o2)c(Cl)cc1Cl	–	55 µM	–
Clc1ccc(OCc2nnc(-c3ccc(Cl)cc3Cl)o2)c(Cl)c1	–	776 µM	–
Clc1ccc(OCc2nnc(-c3ccc(Cl)nc3)o2)cc1	–	> 1000 µM	7%
Clc1ccc(OCc2nnc(-c3cccnc3Cl)o2)cc1	–	> 1000 µM	0%
Fc1cccc(-c2nnc(COc3ccc(Cl)cc3)o2)c1	–	> 1000 µM	0%
Clc1ccc(OCc2nnc(-c3ccc(Cl)cc3Cl)o2)cc1	–	15.8 µM	–
Fc1cc(-c2nnc(COc3ccccc3Cl)o2)c(Cl)cc1Cl	–	14.5 µM	–
CC1(C)C(C=C(Cl)Cl)C1c1nnc(/C=C/c2ccccc2)o1 (mixture of isomers)	–	> 1000 µM	0%
CC1(C)C(C=C(Cl)Cl)C1c1nnc(-c2ccc(Cl)cc2)o1 (mixture of isomers)	–	> 1000 µM	0%
COc1ccc(-c2nnc(C3C(C=C(Cl)Cl)C3(C)C)o2)cc1 (mixture of isomers)	–	> 1000 µM	0%
CC1(C)C(C=C(Cl)Cl)C1c1nnc(-c2cccs2)o1 (mixture of isomers)	–	> 1000 µM	0%
CC1(C)[C@@H](C=C(Cl)Cl)[C@@H]1c1nnc(-c2ccc(Cl)cc2Cl)o1 (relative stereo)	–	123 µM	–
CC1(C)[C@@H](C=C(Cl)Cl)[C@@H]1c1nnc(-c2ccccc2)o1 (relative stereo)	–	1380 µM	–
